{"source": "ChEMBL document CHEMBL1156905", "about": "“N-heterocyclic derived M1 positive allosteric modulators” (Bioorg Med Chem Lett, 2010)", "key": {"[1]": {"molecular_target": "T1, Muscarinic acetylcholine receptor M1 (Homo sapiens) (UniProt P11229)", "T1 sequence (whole entry)": "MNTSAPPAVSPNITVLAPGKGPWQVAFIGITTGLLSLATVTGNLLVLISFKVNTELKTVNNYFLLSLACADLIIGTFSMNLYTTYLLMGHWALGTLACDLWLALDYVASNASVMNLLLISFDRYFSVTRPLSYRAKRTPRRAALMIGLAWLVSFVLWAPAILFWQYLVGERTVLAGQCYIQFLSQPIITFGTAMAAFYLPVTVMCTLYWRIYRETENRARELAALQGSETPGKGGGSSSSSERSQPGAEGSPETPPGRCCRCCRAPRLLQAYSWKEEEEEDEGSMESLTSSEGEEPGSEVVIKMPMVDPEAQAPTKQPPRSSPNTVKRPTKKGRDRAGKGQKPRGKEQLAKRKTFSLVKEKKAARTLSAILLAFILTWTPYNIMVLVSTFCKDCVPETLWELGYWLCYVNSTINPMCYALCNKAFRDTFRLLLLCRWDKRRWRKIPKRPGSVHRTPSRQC", "assay": "Allosteric modulator activity at human muscarinic M1 receptor expressed in CHO cells assessed as potentiation of acetylcholine-induced calcium mobilization by FLIPR assay", "assay_type": "functional, cell-based"}, "[2]": {"assay": "Protein binding in rat plasma", "assay_type": "ADME, cell-free", "details": "read-out: PPB (converted)", "method_in_brief": "(§1)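 Binding in rat and human serum/plasma measured by equilibrium dialysis.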"}, "[3]": {"species": "Homo sapiens", "assay": "Protein binding in human plasma", "details": "read-out: PPB (converted)"}, "[4]": {"assay": "Ratio of drug level in brain to plasma in Sprague-Dawley rat at 10 mg/kg, po", "assay_type": "ADME, organism-based", "set-up": "dose 10 mg/kg, route oral", "method_in_brief": "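Sprague–Dawley rats dosed orally at 10 mg/kg in 0.5% methocel; brain to plasma level ratio; interanimal variability under 20%.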"}, "[5]": {"assay": "Ratio of drug level in rat cerebrospinal fluid to unbound fraction in rat plasma", "assay_type": "ADME, CSF/Plasma", "details": "in vivo"}, "[6]": {"molecular_target": "T1, Muscarinic acetylcholine receptor M1 (Homo sapiens)", "assay": "Allosteric modulator activity at human muscarinic M1 receptor expressed in CHO cells assessed as potentiation of acetylcholine-induced calcium mobilization at 1 uM by FLIPR assay", "assay_type": "functional, cell-based", "method_in_brief": "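CHO cells expressing human M1; acetylcholine dose response run with fixed 1 µM potentiator (also 0.01–100 µM series), calcium mobilization by FLIPR; fold left-shift of acetylcholine curve recorded.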"}, "[7]": {"molecular_target": "T1, Muscarinic acetylcholine receptor M1 (Homo sapiens)", "assay": "Agonist activity at human muscarinic M1 receptor expressed in CHO cells assessed as potentiation of acetylcholine-induced calcium mobilization at >= 10 uM by FLIPR assay", "assay_type": "functional, cell-based"}, "[8]": {"assay": "Plasma concentration in ip dosed mouse after 24 hrs"}, "[9]": {"system": "Mus musculus", "assay": "Reversal of cognitive deficits in contextual fear conditioning in mouse at 10 mg/kg, ip after 24 hrs in presence of Scopolamine", "assay_type": "functional, organism-based", "set-up": "dose 10 mg/kg", "method_in_brief": "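Mouse contextual fear conditioning (episodic memory model); mice given scopolamine before exposure to novel environment; test agent 10 mg/kg ip; reversal compared with scopolamine-alone group; plasma levels sampled.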"}, "[10]": {"species": "Homo sapiens", "assay": "Protein binding in human plasma", "details": "read-out: PPB (converted)", "remark": "listed apart in the source"}, "[11]": {"system": "Plasma", "assay": "Fraction unbound in human plasma", "assay_type": "ADME, cell-free", "method_in_brief": "as §1"}, "[12]": {"assay": "Fraction unbound in rat plasma", "assay_type": "ADME, cell-free", "method_in_brief": "as §1"}, "[13]": {"species": "Homo sapiens", "assay": "Fraction unbound in human plasma"}}, "note": "Calls of active or inactive are those of the source. The calls are words filed in the database; no cut-off is given here."}
{"smiles": "O=C(O)c1cn(Cc2ccc(-n3ccc4ncccc43)cc2)c2cccc(F)c2c1=O", "values": [{"measurement": "Activity", "setting": "[1]", "value": 150, "unit": "nM"}]}
{"smiles": "O=C(O)c1cn(Cc2ccc(N3CCCC3=O)cc2)c2cccc(F)c2c1=O", "values": [{"measurement": "Activity", "setting": "[1]", "value": 2500, "unit": "nM"}]}
{"smiles": "O=C(O)c1cn(Cc2ccc(-n3nnc4ccccc43)cc2)c2cccc(F)c2c1=O", "values": [{"measurement": "Activity", "setting": "[1]", "value": 228, "unit": "nM"}]}
{"smiles": "O=C(O)c1cn(Cc2ccc(N3CCOC3=O)cc2)c2cccc(F)c2c1=O", "values": [{"measurement": "Activity", "setting": "[1]", "value": 500, "unit": "nM"}, {"measurement": "fraction unbound", "setting": "[2]", "value": 0.116}, {"measurement": "fraction unbound", "setting": "[3]", "value": 0.224}]}
{"smiles": "Cc1nn(-c2ccc(Cn3cc(C(=O)O)c(=O)c4c(F)cccc43)cc2)c2ccccc12", "values": [{"measurement": "Activity", "setting": "[1]", "value": 620, "unit": "nM"}]}
{"smiles": "O=C(O)c1cn(Cc2ccc(-n3cccn3)cc2)c2c(F)ccc(F)c2c1=O", "values": [{"measurement": "Activity", "setting": "[1]", "value": 171, "unit": "nM"}, {"measurement": "Kp", "setting": "[4]", "value": 0.03}, {"measurement": "Ratio", "setting": "[5]", "value": 0.1}, {"measurement": "fold change (FC)", "setting": "[6]", "value": 46}, {"measurement": "Activity", "setting": "[7]", "value": "Active"}, {"measurement": "concentration at 24 h", "setting": "[8]", "value": 9, "unit": "µM"}, {"measurement": "Activity", "setting": "[9]", "value": "Active"}, {"measurement": "fraction unbound", "setting": "[10]", "value": 0.043}]}
{"smiles": "O=C(O)c1cn(Cc2ccc(-n3ccc4cccnc43)cc2)c2cccc(F)c2c1=O", "values": [{"measurement": "Activity", "setting": "[1]", "value": 90, "unit": "nM"}]}
{"smiles": "O=C(O)c1cn(Cc2ccc(-n3cnc(-c4ccccc4)c3)cc2)c2cccc(F)c2c1=O", "values": [{"measurement": "Activity", "setting": "[1]", "value": 39, "unit": "nM"}]}
{"smiles": "O=C(O)c1cn(Cc2ccc(-n3ccc4cnccc43)cc2)c2cccc(F)c2c1=O", "values": [{"measurement": "Activity", "setting": "[1]", "value": 160, "unit": "nM"}, {"measurement": "fraction unbound", "setting": "[10]", "value": 0.031}]}
{"smiles": "Cc1nccn1-c1ccc(Cn2cc(C(=O)O)c(=O)c3c(F)cccc32)cc1", "values": [{"measurement": "Activity", "setting": "[1]", "value": 920, "unit": "nM"}]}
{"smiles": "O=C(O)c1cn(Cc2ccc(-n3ccc(C(F)(F)F)n3)cc2)c2cccc(F)c2c1=O", "values": [{"measurement": "Activity", "setting": "[1]", "value": 290, "unit": "nM"}]}
{"smiles": "O=C(O)c1cn(Cc2ccc(-n3cnc4ccccc43)cc2)c2cccc(F)c2c1=O", "values": [{"measurement": "Activity", "setting": "[1]", "value": 96, "unit": "nM"}, {"measurement": "Fu", "setting": "[11]", "value": 9, "unit": "%"}, {"measurement": "fraction unbound", "setting": "[12]", "value": 0.039}, {"measurement": "fraction unbound", "setting": "[10]", "value": 0.084}]}
{"smiles": "Cc1cn(-c2ccc(Cn3cc(C(=O)O)c(=O)c4c(F)cccc43)cc2)cn1", "values": [{"measurement": "Activity", "setting": "[1]", "value": 140, "unit": "nM"}, {"measurement": "fraction unbound", "setting": "[10]", "value": 0.111}]}
{"smiles": "O=C(O)c1cn(Cc2ccc(-n3ccnc3)cc2)c2cccc(F)c2c1=O", "values": [{"measurement": "Activity", "setting": "[1]", "value": 110, "unit": "nM"}, {"measurement": "fraction unbound", "setting": "[10]", "value": 0.162}]}
{"smiles": "O=C(O)c1cn(Cc2ccc(-n3cccn3)cc2)c2cccc(F)c2c1=O", "values": [{"measurement": "Activity", "setting": "[1]", "value": 94, "unit": "nM"}, {"measurement": "fraction unbound", "setting": "[2]", "value": 0.116}, {"measurement": "fraction unbound", "setting": "[12]", "value": 0.1}, {"measurement": "Kp", "setting": "[4]", "value": 0.04}, {"measurement": "Ratio", "setting": "[5]", "value": 0.05}, {"measurement": "fraction unbound", "setting": "[3]", "value": 0.116}, {"measurement": "fraction unbound", "setting": "[13]", "value": 0.1}]}
{"smiles": "Cc1ccn(-c2ccc(Cn3cc(C(=O)O)c(=O)c4c(F)cccc43)cc2)n1", "values": [{"measurement": "Activity", "setting": "[1]", "value": 36, "unit": "nM"}, {"measurement": "fraction unbound", "setting": "[2]", "value": 0.057}, {"measurement": "fraction unbound", "setting": "[3]", "value": 0.057}]}
{"smiles": "COc1ccc(Cn2cc(C(=O)O)c(=O)c3ccccc32)cc1", "values": [{"measurement": "Activity", "setting": "[1]", "value": 660, "unit": "nM"}]}
{"smiles": "O=C(O)c1cn(Cc2ccc(-n3cccn3)cc2)c2c(F)cccc2c1=O", "values": [{"measurement": "Activity", "setting": "[1]", "value": 96, "unit": "nM"}]}
{"smiles": "O=C(O)c1cn(Cc2ccc(-n3ccc4ccccc43)cc2)c2cccc(F)c2c1=O", "values": [{"measurement": "Activity", "setting": "[1]", "value": 250, "unit": "nM"}]}
{"smiles": "Cc1ccnn1-c1ccc(Cn2cc(C(=O)O)c(=O)c3c(F)cccc32)cc1", "values": [{"measurement": "Activity", "setting": "[1]", "value": 2900, "unit": "nM"}]}
{"smiles": "O=C(O)c1cn(Cc2ccc(-n3cccn3)nc2)c2c(F)cccc2c1=O", "values": [{"measurement": "Activity", "setting": "[1]", "value": 864, "unit": "nM"}]}
{"smiles": "O=C(O)c1cn(Cc2ccc(-n3cccn3)nn2)c2c(F)cccc2c1=O", "values": [{"measurement": "Activity", "setting": "[1]", "value": 24000, "unit": "nM"}]}
{"smiles": "O=C(O)c1cn(Cc2ccc(-n3cccc3)cc2)c2cccc(F)c2c1=O", "values": [{"measurement": "Activity", "setting": "[1]", "value": 181, "unit": "nM"}, {"measurement": "fraction unbound", "setting": "[2]", "value": 0.003}, {"measurement": "fraction unbound", "setting": "[3]", "value": 0.003}]}
{"smiles": "O=C(O)c1cn(Cc2ccc(-n3cccn3)cn2)c2c(F)cccc2c1=O", "values": [{"measurement": "Activity", "setting": "[1]", "value": 1400, "unit": "nM"}]}
